Assay outcomes (PubChem)
An excerpt weighted towards active compounds, which were near 1.4% of everything screened.
A3A deaminase – APOBEC3A ssDNA deaminase inhibitors, primary screen, selectivity assay for APOBEC3G inhibitor project, biochemical, FAM/TAMRA oligo cleavage fluorescence; DNA dC->dU-editing enzyme APOBEC-3A (Homo sapiens), P31941; recombinant A3A, FAM/TAMRA ssDNA deamination fluorescence; inhibition, % at 20 µM; 330,000 compounds, 0.41% hits;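 active means at least 40% inhibition at 20 µM here, with at most 30% in a related deaminase screen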;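 further: plate controls were A3A with DMSO for no effect and wells lacking A3A enzyme for full effect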
Target sequence (P31941 whole entry, looked up): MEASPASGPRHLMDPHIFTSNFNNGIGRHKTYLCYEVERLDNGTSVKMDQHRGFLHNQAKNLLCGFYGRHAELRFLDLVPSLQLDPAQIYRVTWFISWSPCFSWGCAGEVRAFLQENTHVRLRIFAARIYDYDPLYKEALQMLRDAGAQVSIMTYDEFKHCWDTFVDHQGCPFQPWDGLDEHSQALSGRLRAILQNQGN
iPSC survival up – enhancers of single-cell hiPSC survival, primary screen, ATPlite luminescence | 100% = ROCK inhibitor wells, 0% = DMSO | survival enhancement, % at 20 µM | 360,000 compounds, 0.044% hits; in the data active means survival enhancement above about 18%;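 further: cells exposed to compounds for 16 hours before the ATP read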
PfGluPho inh – PfG6PD enzyme inhibitors, primary screen, biochemical, fluorescence intensity, uHTS. PfGluPho enzyme, NADPH resazurin-diaphorase fluorescence. inhibition, % at 20 µM. 350,000 compounds, 0.78% hits. AID 504690, 2011;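 active means inhibition reaching at least a set limit at 20 µM in the primary screen, cut at about 59% in these data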;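 further: 0% = DMSO wells with substrate and 100% = DMSO wells lacking glucose-6-phosphate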
HKDC1 inhibitor – HKDC1 hexokinase inhibitors, primary screen, biochemical, fluorescence, uHTS | recombinant HKDC1, G6PDH/diaphorase resazurin coupled fluorescence | inhibition, % at 20 µM | 340,000 compounds, 0.16% hits | AID 493160, 2011;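 active means inhibition above about 35% when tested at 20 µM, limit read from the data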;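 further: plate controls were DMSO wells with enzyme for no effect and DMSO wells lacking enzyme for full effect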
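Assay system – recombinant HKDC1 (HK5) hexokinase enzyme, produced in-house · Input – HKDC1 at 5 µg/mL · Reagent – glucose plus 1 mM ATP as hexokinase substrates · Timing – 90 min reaction incubation at room temperature, dark · Measured by – G6PDH/diaphorase-coupled fluorescence, 1 mM NADP, 100 µM resazurin, 525/613 nm · Benchmarks – DMSO-enzyme wells negative, buffer-substituted wells positive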
APOBEC3G inh – APOBEC3G DNA deaminase inhibitors, primary screen, biochemical, fluorescence, single-stranded DNA substrate, uHTS; 330,000 compounds, 0.28% hits; recombinant A3G, ssDNA deamination FAM/TAMRA fluorescence; inhibition, % at 20 µM; DNA dC->dU-editing enzyme APOBEC-3G (Homo sapiens), Q9HC16;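 active means inhibition of at least 40% at 20 µM, with no more than 30% in the related APOBEC3A deaminase screen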;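 further: plate controls were DMSO wells with A3G for no effect and wells lacking A3G enzyme for full effect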
Target sequence (Q9HC16 whole entry, looked up): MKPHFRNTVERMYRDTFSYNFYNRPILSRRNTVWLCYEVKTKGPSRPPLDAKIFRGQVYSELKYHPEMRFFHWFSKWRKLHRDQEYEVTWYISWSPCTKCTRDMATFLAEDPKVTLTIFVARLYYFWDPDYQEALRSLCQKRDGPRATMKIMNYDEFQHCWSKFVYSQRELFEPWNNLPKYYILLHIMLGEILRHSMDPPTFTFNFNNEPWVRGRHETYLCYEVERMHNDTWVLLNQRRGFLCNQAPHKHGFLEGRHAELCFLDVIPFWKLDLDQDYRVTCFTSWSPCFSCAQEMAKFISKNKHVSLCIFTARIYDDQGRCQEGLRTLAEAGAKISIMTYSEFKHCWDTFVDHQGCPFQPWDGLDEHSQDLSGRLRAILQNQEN
PfGluPho conf – PfG6PD inhibitors, hit retest, confirmation, biochemical, fluorescence intensity, single concentration | shares compounds with PfGluPho inh | recombinant PfGluPho, NADPH-diaphorase-resazurin fluorescence | inhibition, % at 20 µM | 2,400 compounds, 34% hits;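 active means inhibition of at least 50% at 20 µM in any single replicate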;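 further: 0% = DMSO with substrate and 100% = DMSO lacking glucose-6-phosphate substrate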
Diaph ctr 10uM – diaphorase inhibitors and chemical oxidizers, confirmation, counter-screen for P. falciparum G6PD inhibitor project, biochemical, fluorescence intensity, 10 µM NADPH; diaphorase-coupled resazurin reduction, NADPH 10 uM; 820 compounds, 39% hits; inhibition, % at 20 µM; AID 504862, 2011; shares compounds with PfGluPho inh;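 active means average inhibition reaching 50% or more with the compound at 20 µM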;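 further: resorufin red fluorescence formed as diaphorase reduces resazurin using NADPH; 0% = DMSO with enzyme and 100% = DMSO without enzyme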
Diaph ctr 30uM – diaphorase inhibitors and chemical oxidizers, confirmation, counter-screen for P. falciparum G6PD inhibitor project, biochemical, fluorescence intensity, 30 µM NADPH; shares compounds with PfGluPho inh; Diaphorase/resazurin coupled assay, resorufin fluorescence; inhibition, % at 20 µM; 820 compounds, 29% hits; AID 504863, 2011;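 active means inhibition averaging 50% or more, tested at 20 µM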;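 further: 0% = DMSO with enzyme and 100% = DMSO wells lacking diaphorase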
Numbers without * were called inactive; x = not tested or not shown.

SMILES | A3A deaminase | iPSC survival up | PfGluPho inh | HKDC1 inhibitor | APOBEC3G inh | PfGluPho conf | others
O=C(CCc1ccc(S(=O)(=O)N2CCOCC2)cc1)N/N=C/c1ccc(O)c(O)c1O | 35 | 1 | 68* | 23 | 9 | 60* | Diaph ctr 10uM=33;Diaph ctr 30uM=43
COc1ccc(-c2sc3ccccc3c2-c2cc(OC)ccc2C=O)cc1 | x | -1 | x | x | x | x
Cc1cccc(C(=O)Nc2sc3c(c2C(=O)O)CCCC3)c1 | -4 | 0 | 80* | 6 | -4 | 53* | Diaph ctr 10uM=47;Diaph ctr 30uM=29
Cc1ccc(/C=N/NC(=O)CCCOc2ccc(Cl)cc2Cl)cc1 | 1 | 0 | 67* | 10 | 1 | 35
CN(CC(=O)Nc1cccc(F)c1)C(=O)c1ccc(NC2CC2)c([N+](=O)[O-])c1 | 2 | 0 | 5 | -3 | -7 | x
Cn1c(C(=O)NCCCN2CCCCCC2)cc2c(=O)n(C)c3ccccc3c21 | 0 | -2 | 60* | 5 | -1 | -2
O=C(COC(=O)c1cc(=O)c2ccccc2o1)NCc1ccc(Cl)cc1 | x | -2 | -8 | x | x | x
Cc1c(C(=O)c2ccc(F)cc2F)c2ccccn2c1CCC#N | 6 | 0 | 94* | 20 | 9 | 17
COc1ccc(NC2=NC(=S)N(c3ccccc3C)C23CCCCC3)cc1 | -6 | 0 | 3 | -1 | -6 | x
CCOc1cccc(CNc2ccc(O)cc2)c1OCc1ccc(Cl)cc1 | -4 | -1 | 70* | 19 | 0 | -1
CCN(CC)C(=O)c1c(C)[nH]c(=S)c(C#N)c1-c1ccco1 | 4 | 0 | 61* | -2 | 39 | 51* | Diaph ctr 10uM=3;Diaph ctr 30uM=-4
COc1ccccc1CCC(=O)N1CCN(S(=O)(=O)c2cc(C(F)(F)F)ccc2Cl)CC1 | -1 | 0 | 9 | 1 | 1 | x
O=C1N=C(N2CCCCC2)S/C1=C/C1=Cc2ccccc2OC1 | -2 | 1 | 6 | 8 | -4 | x
CCCCn1c(SC(C)C(=O)c2ccc(OC)cc2)nc2cc(S(N)(=O)=O)ccc21 (stereo not drawn) | 2 | 1 | 55 | 0 | -2 | x
CN(C)c1ccc(NC(=O)c2cc3c(=O)n4ccccc4nc3n2C)cc1 | -7 | -1 | 62* | 11 | -7 | 8
C=CCOc1ccc(CNc2ccc3[nH]c(=O)[nH]c3c2)cc1OC | x | -1 | 85* | 9 | x | 66* | Diaph ctr 10uM=15;Diaph ctr 30uM=19
C/C(=N\Nc1nc2c(s1)CCCC2)c1ccc(Cl)cc1 | -3 | 1 | 66* | 2 | -4 | -15
COc1ccc(NC(=O)C2(C)CCN2C(=O)C(C)C)cc1F (stereo not drawn) | x | 2 | x | x | x | x
O=S(=O)(Oc1ccccc1/C=N/n1cnnc1)c1ccccc1 | -2 | -1 | 96* | -5 | -5 | 81* | Diaph ctr 10uM=81*;Diaph ctr 30uM=63*
O=S(c1ccccc1O)S(=O)c1ccccc1O (stereo not drawn) | x | 4 | 94* | -2 | x | 75* | Diaph ctr 10uM=-15;Diaph ctr 30uM=-9
O=[N+]([O-])c1ccc(O)c2ncccc12 | -2 | -2 | 63* | 15 | 31 | 44
COc1ccc(-c2cc(C(=O)NCCN3CCOCC3)no2)cc1OC | -3 | 0 | 7 | 4 | -5 | x
COc1ccc(CN2C(=O)C(CC(=O)NCc3cccc4ccccc34)CC(C(=O)N(C(C)C)C(C)C)=C2C)cc1 (stereo not drawn) | x | -3 | x | x | x | x
COc1ccc(OC)c(-c2nnc(NC(=O)C(C)Sc3nncn3C)s2)c1 (stereo not drawn) | -3 | 1 | 5 | 6 | -2 | x
CN1CCSc2ccc(C(=O)NCc3ccccc3F)cc21 | -2 | -1 | 63* | -5 | -11 | 14
SMILES | A3A deaminase | iPSC survival up | PfGluPho inh | HKDC1 inhibitor | APOBEC3G inh | PfGluPho conf | others
CCOc1ccccc1C(=O)NCC(=O)NNC(=O)c1cccs1 | -6 | 1 | -7 | 4 | -6 | x
CSc1nc(N2CCN(c3ccccc3)CC2)cc(N2CCN(c3ccccc3)CC2)n1 | 0 | 1 | 2 | -10 | -4 | x
Cc1ccc(Nc2ccc(N)cc2S(=O)(=O)O)cc1 | 6 | 0 | 9 | 1 | -4 | x
[O-]/[N+](=C\c1ccccc1)c1ccc(Br)cc1 | -2 | -2 | 84* | -1 | -9 | 91* | Diaph ctr 10uM=72*;Diaph ctr 30uM=38
CC(C)N(C)C1=CC(=O)C(N(C)C(C)C)=CC1=O | x | 1 | 67* | 4 | x | 6
Cc1ccc(-c2nc3ccc(Br)cn3c2Cc2ccsc2)cc1 | x | -2 | x | x | x | x
CCOC(=O)C(C)Sc1nc(-c2cccs2)ccc1C#N (stereo not drawn) | 4 | -4 | 78* | -1 | -1 | 2
CCc1ccc(N(C(=O)c2csnn2)C(C(=O)NC(C)(C)C)c2cccnc2)cc1 (stereo not drawn) | -2 | -1 | 5 | -13 | -8 | x
CCN(CC)CCn1c(O)c(N=O)c2ccccc21 | -1 | 2 | -2 | -10 | -3 | x
COc1ccc(OC)c(C2CC(=O)N3CN(c4ccc(C)c(Cl)c4)CSC3=C2C#N)c1 (stereo not drawn) | 0 | 2 | 78* | 3 | 36 | 14
CCOC(=O)C(C)On1c(-c2cccc(Cl)c2)nc2ccc([N+](=O)[O-])cc21 (stereo not drawn) | 1 | -1 | 64* | -5 | 15 | 2
COc1ccc(CN(C)S(=O)(=O)c2nnc(NC(=O)c3ccc(C)cc3)s2)cc1OC | -2 | 0 | 88* | 1 | -4 | 70* | Diaph ctr 10uM=39;Diaph ctr 30uM=27
CCN(CC)/C(=N\S(=O)(=O)c1ccccc1C)c1ccccc1 | -9 | 0 | -18 | -4 | -1 | x
CCc1c(C)nc2ccc(Br)cc2c1SCCC#N | 1 | 1 | 21 | -12 | 3 | x
O=C1CC(c2ccc(O)c(O)c2)Oc2cc(O)cc(O)c21 (stereo not drawn) | -1 | 0 | -31 | 0 | -7 | x
CC(NC(N)=O)C(=O)Nc1ccc(Cl)c(S(=O)(=O)Nc2ccc(Cl)cc2)c1 (stereo not drawn) | 0 | -1 | -18 | -6 | -2 | x
Cc1cc(C)cc(N2C(=O)c3nccnc3C2=O)c1 | -2 | 2 | -23 | 4 | -3 | x
CC(OC(=O)CNC(=O)c1ccc(F)cc1)C(=O)Nc1ccc(S(=O)(=O)N2CCOCC2)cc1 (stereo not drawn) | -2 | 0 | 3 | 4 | -7 | x
Nc1c(C(=O)Nc2ccc(Cl)c(C(=O)O)c2)sc2nc3c(cc12)CCCC3 | -7 | 0 | 59* | 6 | -9 | 10
CN=c1scc(C)n1/N=C/c1ccc(O)c(O)c1O | 3 | -5 | 88* | 17 | 2 | 78* | Diaph ctr 10uM=35;Diaph ctr 30uM=39
